TAAR1 ag: agonists of human TAAR1. Q96RJ0. CHO RD-HGA16 TAAR1, Fluo-8 calcium fluorescence; vehicle wells 0%, saturating PEA agonist 100%. activation, % at 3 µM. 0.99% of 360,000 active. AID 624467;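 active = activation above the mean activation of all test compounds in the run plus 3 SD, cut at about 38% in these data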
Target sequence (Q96RJ0 whole entry, looked up): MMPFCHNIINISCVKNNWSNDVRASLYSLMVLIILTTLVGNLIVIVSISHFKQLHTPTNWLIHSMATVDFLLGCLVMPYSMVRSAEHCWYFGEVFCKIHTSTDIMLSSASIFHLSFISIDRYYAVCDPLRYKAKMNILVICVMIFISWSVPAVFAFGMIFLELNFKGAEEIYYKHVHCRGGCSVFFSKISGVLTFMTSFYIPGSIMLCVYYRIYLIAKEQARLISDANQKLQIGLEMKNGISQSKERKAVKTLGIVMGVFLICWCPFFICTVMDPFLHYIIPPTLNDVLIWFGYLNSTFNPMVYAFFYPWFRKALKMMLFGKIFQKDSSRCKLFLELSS
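Repeats: no replicates (n 1) | Material: CHO-derived RD-HGA16 cells with stable Gα16 and human TAAR1 | Technique: Kinetic Fluo-8 calcium fluorescence | Schedule: 17-24 h seeding, 75 min 37 °C dye, 30 min RT | Evaluation: % activation from peak over basal fluorescence ratio, DMSO-to-PEA scaled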
TAAR1 antag: human TAAR1 antagonism. CHO RD-HGA16 TAAR1, Fluo-8 calcium fluorescence, antagonist. Q96RJ0. inhibition, % at 3 µM. AID 624466. 1.5% of 360,000 active;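 active = inhibition above a per-plate cutoff, the mean inhibition of test compounds on that plate plus 3 SD, cut at about 49% in these data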;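 also: 0% = DMSO plus EC80 beta-PEA response and 100% = DMSO alone without agonist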
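Test system: RD-HGA16 CHO cells with stable hTAAR1 and Gα16 / Probe or stimulus: EC80 β-phenethylamine stimulus / Times: seeding 17-24 h prior, 75-min 37 °C, 30-min RT dye loading / Detection: Fluo-8 calcium-sensitive fluorescence / Read-out basis: % inhibition scaled between DMSO and EC80 PEA controls / Repeats: singlicate, one well per test compound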
CHO parental Ca: counter-screen: ATP calcium response change in parental CHO cells; parental CHO-K1, ATP-induced calcium, Fluo-8 fluorescence; inhibition, % at 5.6 µM; 0.63% of 330,000 active;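 active = inhibition above that plate's mean sample inhibition plus 3 SD, cut at about 26% in these data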;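 also: 0% = ATP-challenged DMSO wells and 100% = DMSO wells without ATP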
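Measured by: calcium-sensitive Fluo-8 fluorescence / Test system: CHO parental line / Controls: ATP-challenged DMSO wells low, unchallenged DMSO wells high / Measure: % inhibition / Compound: single nominal dose of 5.6 µM per compound / Replicates: single well per compound, no replicates / Reagent: ATP as calcium-mobilizing challenge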
OX1R antag-1: blocks the human orexin 1 receptor; O43613; CHO/OX1R cells, Fluo-8 calcium fluorescence, orexin A; inhibition, % at 5 µM; 0.43% of 330,000 active;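 active = inhibition above its plate's threshold, mean inhibition of all tested compounds on the plate plus 3 SD, cut at about 37% in these data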;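 also: 0% = orexin A challenge wells and 100% = SB-334867-A antagonist wells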
GPR7 antag: human neuropeptides B/W receptor 1 antagonism; GPR7-expressing cells, fluorescence antagonist assay; P48145; inhibition, % at 4.4 µM; 1.1% of 290,000 active; in the data active = inhibition above about 16%, passing the limit was not always enough;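 also: cells stimulated with the agonist NPW; 0% = agonist with vehicle and 100% = vehicle without agonist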
Target sequence (P48145 whole entry, looked up): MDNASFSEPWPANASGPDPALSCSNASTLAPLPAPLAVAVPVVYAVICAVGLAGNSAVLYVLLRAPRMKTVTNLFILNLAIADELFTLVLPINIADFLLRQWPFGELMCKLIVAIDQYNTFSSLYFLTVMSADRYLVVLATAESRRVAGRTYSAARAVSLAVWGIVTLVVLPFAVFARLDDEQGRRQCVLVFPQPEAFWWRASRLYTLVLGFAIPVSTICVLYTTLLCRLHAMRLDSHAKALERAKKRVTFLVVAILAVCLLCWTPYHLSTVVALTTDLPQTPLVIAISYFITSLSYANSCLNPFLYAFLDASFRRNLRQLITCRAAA
OX1R antag-2: OX1R (human) antagonism. O43613. OX1R-expressing cells, FRET antagonist read-out. inhibition, % at 6.6 µM. 1.8% of 330,000 active. AID 485270; in the data active = inhibition mostly above about 38%, no sharp cut-off; inactive = mostly below about 40%;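 also: 0% = agonist challenge alone and 100% = reference antagonist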
Active calls of the source: *; nt = no result shown. Hits are enriched below; roughly 4.5% of the tested compounds scored in any of these assays.

SMILES	TAAR1 ag	TAAR1 antag	CHO parental Ca	OX1R antag-1	GPR7 antag	OX1R antag-2
CCOC(=O)C1(Cc2cccc(F)c2)CCN(C2CCOCC2)CC1	13.3	3.7	-14.1	-15.9	-2.8	20.0
COc1cc(/C=C2/SC(=O)NC2=O)ccc1OCc1ccccc1	5.0	-6.5	-6.7	-18.7	2.7	53.6*
CN1CCCCC(NC(=O)COCc2ccccc2)C1=O (stereo not drawn)	0.8	-15.4	nt	nt	nt	nt
COc1ccc(CN2CCNC(=O)C2CC(=O)NCCCC2CCCC2)c(F)c1 (stereo not drawn)	0.0	-22.3	-23.4	-28.9	0.0	10.1
Cn1cc(CNCc2ccc(OC(F)(F)F)cc2)c(-c2ccc3c(c2)OCCO3)n1	8.5	-13.1	40.4*	16.2	8.3	33.3
Cc1ccc(C(=O)OCC(=O)NNC(=O)c2ccc([N+](=O)[O-])cc2)o1	3.6	-26.4	-10.7	-10.2	nt	40.9*
Oc1ccc(O)c(Cc2nc3ccccc3s2)c1	11.3	10.7	17.6	-1.0	32.9*	11.3
OC(CNCCc1ccc(C(F)(F)F)cc1)COC(c1ccccc1)c1ccccc1 (stereo not drawn)	35.2	35.4	89.5*	48.9*	30.7	-4.8
O=C(c1sc(N2CCOCC2)nc1-c1ccccc1)N1CCCCC1	-0.7	-5.1	-18.5	-17.1	11.4	26.0
O=C(COC(=O)c1ccc([N+](=O)[O-])s1)Nc1ccc(F)cc1	3.6	12.7	-2.0	3.1	nt	41.5*
Cc1[nH]nc2c1C(c1ccc3c(c1)OCO3)N(Cc1ccccc1)C2=O (stereo not drawn)	-2.1	3.1	nt	nt	nt	nt
O=c1[nH]c(C2CCCN(S(=O)(=O)c3ccccc3)C2)nc2c1nnn2Cc1ccccc1Br (stereo not drawn)	-0.6	-12.5	-39.6	-49.4	-2.2	-2.9
Oc1ccccc1-c1cc(-c2cccc(F)c2)n[nH]1	12.0	-1.2	10.7	-4.4	0.8	41.1*
COCc1cc(C)nc(SCC(=O)Nc2cccc3cccnc23)c1C#N	0.4	-6.0	-8.4	-2.0	-2.6	52.5*
COC(=O)C1=C(C)NC2=C(C(=O)CC(c3cccs3)C2)C1c1ccsc1 (stereo not drawn)	10.1	3.3	-9.7	-20.6	21.8*	22.1
CCc1nnc(N2C(=O)c3cccc4cccc(c34)C2=O)s1	3.8	3.2	-18.1	-16.2	-6.3	70.8*
Cc1cccc(CCNS(=O)(=O)c2ccc3c(c2)n(C)c(=O)c(=O)n3C)c1	39.0*	-13.2	-18.4	-17.3	-12.5	5.0
CC(CC12CC3CC(CC(C3)C1)C2)NCc1ccccc1O (stereo not drawn)	39.0*	0.6	-17.3	-20.5	16.8	6.1
O=C(Nc1ccc(F)cc1F)c1cc(-c2ccco2)on1	9.0	16.4	34.9*	-21.0	1.2	4.5
Cc1cc(C(F)(F)F)c(C#N)c(SCC(=O)Nc2nc3ccccc3s2)n1	10.6	-1.7	-10.8	21.9	-4.1	73.5*
Cc1cccc(OCc2n(CC(=O)OC3CC(C)CCC3C(C)C)c3ccccc3[n+]2C)c1 (stereo not drawn)	nt	nt	50.6*	47.6*	61.1*	6.3
COc1ccc(CCNC(=O)C(=O)NCC2CCCN2S(=O)(=O)c2ccccc2)cc1OC (stereo not drawn)	16.7	49.1*	-15.2	-7.4	nt	24.9
CC12C=CC(=O)C=C1CCC1C2C(=O)CC2(C)C1CCC2(O)C(=O)CO (stereo not drawn)	0.3	5.2	nt	nt	nt	nt
CCOC1=C2[C@H]([C@H]3C(=O)N(c4ccccc4)C(=O)[C@H]3C1)[C@@H](C(C)C)N(S(=O)(=O)c1ccc(C)cc1)[C@H]2c1ccccc1	1.5	-4.8	nt	nt	nt	nt
Cc1noc(C)c1S(=O)(=O)N1CCCc2nc(-c3ccc(F)cc3)ccc21	1.7	9.8	nt	nt	nt	nt
SMILES	TAAR1 ag	TAAR1 antag	CHO parental Ca	OX1R antag-1	GPR7 antag	OX1R antag-2
CC(NC(=O)Cn1ncc(Cl)c(Cl)c1=O)C12CC3CC(CC(C3)C1)C2 (stereo not drawn)	nt	nt	11.5	26.5	23.4*	21.2
CN1CC(=O)N(CC(=O)Nc2ccc(OCc3ccccc3)cc2)C1=O	-0.1	-0.9	0.5	8.2	nt	8.0
Cc1ccc(-c2nn(-c3ccccc3)cc2C(=O)NCC(c2cccs2)N2CCOCC2)cc1 (stereo not drawn)	0.5	33.8	-22.4	-38.7	nt	7.2
O=C(COC(=O)c1ccc(Cl)nc1)NNC(=O)c1ccc(Br)cc1	7.2	-12.6	-4.6	13.1	nt	-1.8
CC1CC1C(=O)OCC(=O)Nc1ccc(S(=O)(=O)N2CCOCC2)cc1 (stereo not drawn)	0.9	8.8	-12.7	5.3	nt	4.0
Cc1cc(=O)[nH]c(SCC(=O)C23CC4CC(CC(C4)C2)C3)c1C#N	15.7	-8.9	-8.7	-19.5	7.6	39.5*
COc1ccc2c(C)cc(SCC(=O)c3ccc4c(c3)OCO4)nc2c1	2.2	3.1	-21.9	-14.7	-11.8	39.6*
CNc1ccccc1C(C)(C)c1cc(-c2cccc([N+](=O)[O-])c2)no1	4.0	-2.9	-6.4	-22.0	12.0	17.6
COc1ccc(OC)c(NC(=O)CS(=O)(=O)Cc2nc(-c3ccccc3C)oc2C)c1	-0.5	-9.4	-19.6	1.9	-0.7	72.2*
O=C(COc1ccccc1)Nc1nc2cc3c(cc2s1)OCO3	-0.6	-1.0	30.8*	0.0	-19.8	18.1
Nc1ccc(F)c(CN2CCN(c3ncc(Cc4ccccc4)cn3)CC2)c1	6.3	-11.1	nt	nt	nt	nt
O=C(CSc1cccc[n+]1[O-])Nc1ccc([N+](=O)[O-])cc1Cl	-0.8	11.9	-5.8	-13.8	-6.5	65.3*
CCC1CCCCN1C(=O)COC(=O)c1cc(=O)[nH]c2ccccc12 (stereo not drawn)	7.8	0.4	-18.9	0.6	nt	24.9*
Cc1nc2scc(-c3ccc(C(C)(C)C)cc3)c2c(=O)n1N	9.8	51.0*	-0.1	-1.1	-6.3	19.4
Cc1nn(C)c(C)c1NC(=O)Nc1ccc(Cl)c(Cl)c1	11.8	-2.3	43.6*	20.1	5.3	25.6
Cn1c(N)c(C(=O)COC(=O)Cc2ccc(F)cc2)c(=O)n(C)c1=O	2.8	-6.7	nt	nt	nt	nt
O=C(O)c1cccc(NC(=O)c2ccc3c(c2)C(=O)N(C2CCCCC2)C3=O)c1	2.8	-17.0	4.5	-5.9	-9.5	6.3
CC1(C)C(C=C(Cl)Cl)C1C(=O)N/N=C/c1ccccc1F (stereo not drawn)	1.9	4.2	-12.6	-23.1	-14.3	13.9
O=C1c2ccccc2-c2cccnc21	1.9	-18.8	-4.3	-19.8	-10.1	46.6*
CC1(C(=O)NS(=O)(=O)c2ccccc2)CCN1C(=O)CCc1ccccc1 (stereo not drawn)	1.4	-12.5	nt	nt	nt	nt
CCOc1cccc(CN2CCCC(N3CCc4cc(OC)c(OC)cc4C3)C2)c1O (stereo not drawn)	-1.0	-6.7	-16.8	-30.4	-4.2	9.5
CC(C)(C)OC(=O)NCCCCCNC(=O)c1[nH]cnc1C(=O)N[C@@H](Cc1ccccc1)C(=O)OC(C)(C)C	nt	nt	40.2*	40.8	nt	2.8
